Test results: ChEMBL document CHEMBL2021837, “A novel series of l-2-benzyloxycarbonylamino-8-(2-pyridyl)-disulfidyloctanoic acid derivatives as histone deacetylase inhibitors: design, synthesis and molecular modeling study” (Eur J Med Chem, 2012)

How the values were obtained:
[1] = biological target: Histone deacetylase 2 (Homo sapiens, UniProt Q92769); assay: Inhibition of HDAC2 in human HeLa cell nuclear extracts in presence of dithiothreitol by HDAC fluorescent assay
[2] = biological target: Histone deacetylase 1 (Homo sapiens, UniProt Q13547); assay: Inhibition of human HDAC1 in presence of dithiothreitol by HDAC fluorescent assay
Chain of Histone deacetylase 1 (Q13547 whole entry): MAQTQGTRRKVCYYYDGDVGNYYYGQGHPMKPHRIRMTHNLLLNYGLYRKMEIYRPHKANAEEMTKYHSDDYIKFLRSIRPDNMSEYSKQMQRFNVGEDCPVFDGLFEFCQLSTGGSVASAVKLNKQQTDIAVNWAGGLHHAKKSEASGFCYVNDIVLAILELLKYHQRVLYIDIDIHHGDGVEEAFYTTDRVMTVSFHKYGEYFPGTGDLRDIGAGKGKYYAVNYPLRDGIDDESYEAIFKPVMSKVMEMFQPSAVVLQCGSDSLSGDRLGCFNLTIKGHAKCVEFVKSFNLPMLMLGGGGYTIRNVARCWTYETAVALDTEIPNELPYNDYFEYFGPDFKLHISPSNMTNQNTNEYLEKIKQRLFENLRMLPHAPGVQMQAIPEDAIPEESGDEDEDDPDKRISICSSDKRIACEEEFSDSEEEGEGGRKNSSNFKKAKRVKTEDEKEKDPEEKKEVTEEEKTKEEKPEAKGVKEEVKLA

[3] = tested on: MCF7; assay: Antiproliferative activity against human MCF7 cells after 48 hrs by MTT assay; format: functional, cell-based; details: MCF7, 48 h
In short: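 MCF-7 cells were grown in DMEM with 10% fetal bovine serum at 37 °C under 5% CO₂, then plated and incubated overnight. Compounds were added as 10-fold serial dilutions. MTT (0.5 mg/mL in serum-free medium) was added for 4 h, formazan was dissolved in DMSO, and absorbance was read at 570 nm. IC₅₀ was determined in triplicate, with at least three repeat experiments.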

Chain of Histone deacetylase 2 (Q92769 whole entry): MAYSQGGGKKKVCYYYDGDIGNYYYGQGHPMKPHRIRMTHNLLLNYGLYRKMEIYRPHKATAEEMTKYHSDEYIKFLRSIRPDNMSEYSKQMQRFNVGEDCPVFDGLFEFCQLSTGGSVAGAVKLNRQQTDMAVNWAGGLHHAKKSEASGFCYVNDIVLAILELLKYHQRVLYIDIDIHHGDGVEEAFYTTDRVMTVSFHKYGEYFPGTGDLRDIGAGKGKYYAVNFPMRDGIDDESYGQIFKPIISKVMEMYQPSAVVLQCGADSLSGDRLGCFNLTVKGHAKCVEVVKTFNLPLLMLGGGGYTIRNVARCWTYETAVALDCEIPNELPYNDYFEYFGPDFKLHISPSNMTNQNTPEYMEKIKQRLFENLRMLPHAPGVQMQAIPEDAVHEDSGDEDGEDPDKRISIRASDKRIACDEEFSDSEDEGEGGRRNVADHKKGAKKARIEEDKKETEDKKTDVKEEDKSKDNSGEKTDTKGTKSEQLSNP

SMILES	IC50 [1] [µM]	IC50 [2] [µM]	IC50 [3] [µM]
O=C(N[C@@H](CCCCCCSSc1ccccn1)C(=O)Nc1cccc2ccccc12)OCc1ccccc1	0.0382	0.0652	15.3
O=C(N[C@@H](CCCCCCSSc1ccccn1)C(=O)OCc1cccc([N+](=O)[O-])c1)OCc1ccccc1	0.0485	0.0667	15.2
O=C(N[C@@H](CCCCCCSSc1ccccn1)C(=O)OCc1cccc2ccccc12)OCc1ccccc1	0.0396	0.0647	15.3
O=C(N[C@@H](CCCCCCSSc1ccccn1)C(=O)OCc1ccc([N+](=O)[O-])cc1)OCc1ccccc1	0.0455	0.0644	16.9
O=C(N[C@@H](CCCCCCSSc1ccccn1)C(=O)Nc1nc(-c2ccccc2)cs1)OCc1ccccc1	0.0039	0.0051	3.2
O=C(N[C@@H](CCCCCCSSc1ccccn1)C(=O)OCC1c2ccccc2-c2ccccc21)OCc1ccccc1	0.0052	0.0076	3.5
CC(/C=C/C(=O)NO)=C\[C@@H](C)C(=O)c1ccc(N(C)C)cc1 [TRICHOSTATIN]	–	–	1.7
O=C(N[C@@H](CCCCCCSSc1ccccn1)C(=O)OCc1ccc2ccccc2c1)OCc1ccccc1	0.0403	0.0652	14.8
O=C(N[C@@H](CCCCCCSSc1ccccn1)C(=O)NC1CCCCC1)OCc1ccccc1	0.0441	0.0669	19.6
O=C(N[C@@H](CCCCCCSSc1ccccn1)C(=O)OCc1c2ccccc2cc2ccccc12)OCc1ccccc1	0.0436	0.0592	14
O=C(N[C@@H](CCCCCCSSc1ccccn1)C(=O)NC1c2ccccc2-c2ccccc21)OCc1ccccc1	0.0481	0.0682	17.2
O=C(N[C@@H](CCCCCCSSc1ccccn1)C(=O)Nc1ccc(-c2ccccc2)cc1)OCc1ccccc1	0.0466	0.0709	18.1
O=C(N[C@@H](CCCCCCSSc1ccccn1)C(=O)Nc1ccccc1-c1ccccc1)OCc1ccccc1	0.0452	0.0712	20.8
O=C(N[C@@H](CCCCCCSSc1ccccn1)C(=O)OCc1ccc(-c2ccccc2)cc1)OCc1ccccc1	0.0407	0.0641	15.6
